Measurements reported in ChEMBL document CHEMBL1122260, “Synthesis and biological activity of prostaglandin lactones” (J Med Chem, 1983).
Activity calls are given as the source filed them. The rule behind the calls is not given here.

Experiments:
[1] = organism: Rattus norvegicus; assay: Plasma hydrolysis following 2 hr incubation with rat plasma; type: functional
Outline: (§1)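 Substrates incubated with saline (control), hog liver esterase, or rat, monkey or human blood plasma for 2 h or 20 h; released PGF2α quantified by radioimmunoassay as cross-reactivity with PGF2α antisera. PGF2α itself served as assay positive control. Substrate cross-reaction with the antisera determined separately.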

[2] = test system: Monkey; assay: Plasma hydrolysis following 2 hr incubation with monkey plasma; type: functional, Cercopithecidae; outline: as §1
[3] = organism: Rattus norvegicus; assay: Plasma hydrolysis following 20 hr incubation with rat plasma; type: functional; outline: as §1
[4] = organism: Sus scrofa; assay: Plasma hydrolysis following 20 hr incubation with hog liver esterase; type: functional; outline: as §1
[5] = organism: Sus scrofa; assay: Plasma hydrolysis following 2 h incubation with hog liver esterase; type: functional; outline: as §1
[6] = organism: Homo sapiens; assay: Plasma hydrolysis following 2 hr incubation with human plasma; type: functional; outline: as §1
[7] = organism: Homo sapiens; assay: Plasma hydrolysis following 20 hr incubation with human plasma; type: functional; outline: as §1
[8] = Plasma hydrolysis of percent cross reaction of substrate with PGF2-alpha antisera; type: ADME, cell-free; outline: as §1
[9] = test system: Monkey; assay: Plasma hydrolysis following 20 hr incubation with monkey plasma; type: functional, Cercopithecidae; outline: as §1
[10] = organism: Rattus norvegicus; assay: Blood pressure potency in rat relative to PGE1 (100); type: functional
Outline: (§2)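 Mature female albino rats, pentobarbital anesthesia (30 mg/kg ip, supplemented as needed), pretreated with atropine sulfate (0.08 mg sc) and pentolinium tartrate (2 mg iv). Test solutions or emulsions injected via femoral vein; carotid arterial pressure recorded by transducer. Change in mmHg (rise or fall) compared with standards: PGE1 for depressor, PGF2α for pressor responses.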

[11] = test system: Gerbillinae; assay: Gerbil colon stimulation relative to PGE1 (100); Range from (0.1-0.3); type: functional
Outline: (§3)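 Isolated ascending colon from male gerbils (Meriones unguiculatus) mounted in de Jalon's solution (NaCl 154 mM, KCl 0.54 mM, CaCl2 0.27 mM, NaHCO3 1.78 mM, glucose 5.55 mM); isotonic contractions recorded with linear transducers in 5-mL baths.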

[12] = test system: Gerbillinae; assay: Gerbil colon stimulation relative to PGE1 (100); Ranges from (0.1-0.3); type: functional; outline: as §3
[13] = organism: Rattus norvegicus; assay: Blood pressure potency in rat relative to […]; T denotes toxic; type: organism-based; outline: as §2
[14] = organism: Rattus norvegicus; assay: Blood pressure potency in rat relative to PGE1 (100); IA means inactive; type: functional, organism-based; outline: as §2
[15] = test system: Gerbillinae; assay: Gerbil colon stimulation relative to PGE1 (100); type: functional; outline: as §3
[16] = organism: Rattus norvegicus; assay: Blood pressure potency in rat relative to PGF2-alpha (100). Range is between (32-100).; type: functional; outline: as §2
[17] = organism: Rattus norvegicus; assay: Blood pressure potency in rat relative to PGE1 (100); value ranges from (0.1-0.3); type: functional; outline: as §2
[18] = organism: Rattus norvegicus; assay: Blood pressure potency in rat relative to PGF2-alpha (100). Range is between (0.3-1); type: functional; outline: as §2
[19] = test system: Gerbillinae; assay: Gerbil colon stimulation relative to PGE1 (100); Range is between (1-3); type: functional; outline: as §3
[20] = organism: Rattus norvegicus; assay: Blood pressure potency in rat relative to PGE1 (100); Range is between (1-3); type: functional; outline: as §2
[21] = test system: Gerbillinae; assay: Gerbil colon stimulation relative to PGE1 (100); Range from (32-100); type: functional; outline: as §3
[22] = test system: Gerbillinae; assay: Gerbil colon stimulation relative to PGE1 (100); Range is between (0.1-0.3); type: functional; outline: as §3
[23] = test system: Rattus norvegicus; assay: In vivo urinary excretion of PGF2-alpha metabolite in rats, when administered sc (1 mg/rat) urinary excretion on day 1 Range is between (31.9-155).; type: functional, Urine
[24] = test system: Rattus norvegicus; assay: In vivo urinary excretion of PGF2-alpha metabolite in rats, when administered sc (1 mg/rat) urinary excretion on day 2 Range is between (2.2-5.6).; type: functional, Urine
[25] = test system: Gerbillinae; assay: Gerbil colon stimulation relative to PGE1 (100); Range is between (0.3-1); type: functional; outline: as §3
[26] = organism: Rattus norvegicus; assay: Blood pressure potency in rat relative to PGE1 (100). Range is between (10-32); type: functional; outline: as §2
[27] = organism: Rattus norvegicus; assay: Blood pressure potency in rat relative to PGE1 (100); compound is biphasic and weak.; type: functional, organism-based; outline: as §2
[28] = organism: Rattus norvegicus; assay: Blood pressure potency in rat relative to PGE1 (100). Range is between (0.1-3); type: functional; outline: as §2
[29] = test system: Rattus norvegicus; assay: in vivo Urinary excretion of PGF2-alpha metabolite in rats, when administered sc (1 mg/rat) urinary excretion on day 1 Range is between (1.3-1.6).; type: functional, Urine
[30] = test system: Rattus norvegicus; assay: in vivo Urinary excretion of PGF2-alpha metabolite in rats, when administered sc (1 mg/rat) urinary excretion on day 2 Range is between (0.7-1.1).; type: functional, Urine
[31] = organism: Rattus norvegicus; assay: Blood pressure potency in rat relative to PGF2-alpha (100); value ranges from (0.3-1); type: functional; outline: as §2
[32] = test system: Rattus norvegicus; assay: in vivo urinary excretion of PGF2-alpha metabolite in rats, when administered sc (1 mg/rat) urinary excretion on day 2. Range is between (1.2-2.0); type: functional, Urine
[33] = test system: Rattus norvegicus; assay: in vivo Urinary excretion of PGF2-alpha metabolite in rats, when administered sc (1 mg/rat) urinary excretion on day. c1(27.2-31.1); type: functional, Urine
[34] = test system: Gerbillinae; assay: Gerbil colon stimulation relative to PGE1 (100); Range from (0.3-1); type: functional; outline: as §3
[35] = test system: Gerbillinae; assay: Gerbil colon stimulation relative to PGE1 (100); Range from (1-3); type: functional; outline: as §3
[36] = organism: Rattus norvegicus; assay: Blood pressure potency in rat relative to PGF2-alpha (100); value ranges from (3-10); type: functional; outline: as §2
[37] = organism: Rattus norvegicus; assay: Blood pressure potency in rat relative to PGF2-alpha (100). Range is between(3-10).
[38] = test system: Rattus norvegicus; assay: in vivo urinary excretion of PGF2-alpha metabolite in rats, when administered sc (1 mg/rat) urinary excretion on day 1; type: functional, Urine
[39] = test system: Rattus norvegicus; assay: in vivo urinary excretion of PGF2-alpha metabolite in rats, when administered sc (1 mg/rat) urinary excretion on day 2; type: functional, Urine
[40] = organism: Rattus norvegicus; assay: Blood pressure potency in rat relative to PGE1 (100); value ranges from( 0.1-0.3); type: functional; outline: as §2

CCCCC[C@@H](/C=C/C1[C@H](O)C[C@H](O)[C@@H]1C/C=C\CCCC(=O)O)OC(C)=O (stereo not given in full)
Hydrolysis [1]: 18% | Hydrolysis [2]: 3.6% | Hydrolysis [3]: 25.7% | Hydrolysis [4]: 85% | Hydrolysis [5]: 59.1% | Hydrolysis [6]: 3.3% | Hydrolysis [7]: 6.8% | Cross reaction [8]: 2.4% | Hydrolysis [9]: 9.4%

CCCCC[C@@H]1/C=C\C2CCC(=O)[C@@H]2C/C=C\CCCC(=O)O1 (stereo not given in full)
Relative potency [10]: <0.1 | Relative potency [11]: 0.1

O=C1CCC/C=C\C[C@@H]2C(/C=C\[C@@H](COc3ccccc3)O1)[C@H](O)C[C@@H]2O (stereo not given in full)
Relative potency [12]: 0.1 | Relative potency [13]: Toxic | Relative potency [14]: inactive

CCCCC[C@@H]1/C=C\C2[C@H](O)CC(=O)[C@@H]2CCCCCCC(=O)O1 (stereo not given in full)
Relative potency [10]: <0.1 | Relative potency [15]: <0.1

O=C1CCC/C=C\C[C@@H]2C(/C=C\[C@@H](CCc3ccccc3)O1)[C@H](O)C[C@@H]2O (stereo not given in full)
Relative potency [15]: <0.1 | Relative potency [16]: 32

CCCCC[C@@H]1/C=C\C2C(=O)CC(O)[C@@H]2C/C=C\CCCC(=O)O1 (stereo not given in full)
Relative potency [11]: 0.1 | Relative potency [17]: 0.1

CCCCC[C@](C)(O)/C=C/C1[C@@H]2C[C@@H](O)[C@H]1C/C=C\CCCC(=O)O2 (stereo not given in full)
Relative potency [15]: <0.1 | Relative potency [18]: 0.3

CCCCC[C@@H]1/C=C\C2C=CC(=O)[C@@H]2C/C=C\CCCC(=O)O1 (stereo not given in full)
Relative potency [19]: 0.1 | Relative potency [10]: 0.1

CCCCC[C@@H]1/C=C\C2[C@H](O)CC(=O)[C@@H]2C/C=C\CCCC(=O)O1 (stereo not given in full)
Relative potency [19]: 1 | Relative potency [20]: 1

CCCCC(C)(C)[C@H](O)/C=C/C1[C@H](O)C[C@@H]2OC(=O)CCC/C=C\C[C@H]12 (stereo not given in full)
Relative potency [21]: 32 | Relative potency [17]: 0.1

CCCCC[C@@H]1/C=C\C2[C@H](O)C[C@H](O)[C@@H]2CCCCCCC(=O)O1 (stereo not given in full)
Relative potency [10]: <0.1 | Relative potency [15]: <0.1

CCCCC[C@@H]1/C=C\C2[C@H](O)C[C@H](O)[C@@H]2C/C=C\CCCC(=O)O1 (stereo not given in full)
Hydrolysis [1]: 51.4% | Hydrolysis [2]: 8.4% | Relative potency [10]: <0.1 | Hydrolysis [3]: 58.7% | Relative potency [22]: 0.1 | Urinary excretion [23]: 77.1 µg | Hydrolysis [4]: 75.6% | Hydrolysis [5]: 55.3% | Hydrolysis [6]: 55.6% | Hydrolysis [7]: 57.9% | Cross reaction [8]: 0.9% | Urinary excretion [24]: 3.9 µg | Hydrolysis [9]: 41.7%

CCCCC[C@H](O)/C=C/C1C(=O)C[C@@H]2OC(=O)CCC/C=C\C[C@H]12 (stereo not given in full)
Relative potency [25]: 0.3 | Relative potency [26]: 10

O=C1CCC/C=C\C[C@H]2C(=O)C[C@@H](O)C2/C=C\[C@@H](CCc2ccccc2)O1 (stereo not given in full)
Relative potency [25]: 0.3 | Relative potency [27]: Weak

CCCCC[C@H](O)/C=C/C1[C@H](O)C[C@@H]2OC(=O)CCC/C=C\C[C@H]12 (stereo not given in full)
Hydrolysis [1]: 0.2% | Relative potency [19]: 1 | Hydrolysis [2]: 0.06% | Relative potency [28]: 0.1 | Urinary excretion [29]: 1.4 µg | Hydrolysis [3]: 0.8% | Urinary excretion [30]: 0.9 µg | Hydrolysis [4]: 1.8% | Hydrolysis [5]: 0.2% | Hydrolysis [6]: 0.06% | Hydrolysis [7]: 0.4% | Cross reaction [8]: < 0.05% | Hydrolysis [9]: 0.3%

CCCCC[C@H](O)/C=C/C1[C@@H]2C[C@@H](O)[C@H]1C/C=C\CCCC(=O)O2 (stereo not given in full)
Hydrolysis [1]: 43% | Relative potency [31]: 0.3 | Hydrolysis [2]: 2.4% | Urinary excretion [32]: 1.6 µg | Urinary excretion [33]: 27.2 µg | Hydrolysis [3]: 80.6% | Hydrolysis [4]: 100% | Hydrolysis [5]: 28.3% | Hydrolysis [6]: 0.2% | Hydrolysis [7]: 0.6% | Cross reaction [8]: 0.09% | Hydrolysis [9]: 15.5% | Relative potency [34]: 0.3

C[C@@](O)(/C=C/C1[C@H](O)C[C@@H]2OC(=O)CCC/C=C\C[C@H]12)CCc1ccccc1 (stereo not given in full)
Relative potency [35]: 1 | Relative potency [36]: 3

CCCCC[C@](C)(O)/C=C/C1[C@H](O)C[C@@H]2OC(=O)CCC/C=C\C[C@H]12 (stereo not given in full)
Relative potency [19]: 1 | Relative potency [37]: 3

CCCCC[C@H](O)/C=C/[C@@H]1[C@@H](C/C=C\CCCC(=O)O)[C@@H](O)C[C@H]1O [DINOPROST]
Hydrolysis [1]: 100% | Hydrolysis [2]: 100% | Urinary excretion [38]: 252 µg | Hydrolysis [3]: 100% | Urinary excretion [39]: 14.5 µg | Hydrolysis [4]: 100% | Hydrolysis [5]: 100% | Hydrolysis [6]: 100% | Hydrolysis [7]: 100% | Cross reaction [8]: 100% | Hydrolysis [9]: 100%

CCCCC[C@](C)(O)/C=C/C1[C@H](O)C[C@@H]2OC(=O)C(F)(F)CC/C=C\C[C@H]12 (stereo not given in full)
Relative potency [35]: 1 | Relative potency [40]: 0.1
